Laboratory results from ChEMBL document CHEMBL5715960, “Epigenetic Co-Deregulation of EZH2/TET1 is a Senescence-Countering, Actionable Vulnerability in Triple-Negative Breast Cancer” (Theranostics, 2019).
Active and inactive are the calls of the source. No cut-off for these calls is given here.

Assays:
[1] = tested on: MDA-MB-231; assay: […] in human MDA-MB-231 cells xenografted in Crl:NU-Foxn1-nu/nu mouse […] administered at 5 mg/kg, ip in presence of adriamycin treated for 21 days by SA-beta-gal staining analysis; type: functional, organism-based; settings: time 21.0 day
In short: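 SA-β-gal staining of xenograft tumors. Twice-weekly intraperitoneal GSK343 5 mg/kg, adriamycin 1 mg/kg, the combination, or DMSO, started at a tumor volume of about 50 mm3 and continued for 21 days.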

[2] = tested on: MDA-MB-231; assay: Antiproliferative activity against human MDA-MB-231 cells at 0.5 to 2 uM for 2 days by Guava viacount assay; type: functional, cell-based; settings: dose 0.5-2 µM, time 2.0 day
In short: (§1)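 Cells plated at 2 × 10^4 (24-well) or 1 × 10^5 (12-well), exposed to a range of GSK343 concentrations for 2 days against DMSO solvent control; cell number and viability read by Guava ViaCount flow cytometry, relative to DMSO. Triplicate; mean ± SD.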

[3] = tested on: MCF7; assay: Induction of cell cycle arrest in human MCF7 cells assessed as accumulation of cells at S phase measured at 2 uM by BrdU/PI staining based flow cytometric analysis (reference value: 27.7%); type: functional
[4] = tested on: SK-BR-3; assay: Cytotoxicity against human SK-BR-3 cells at 0.5 to 2 uM for 2 days by Guava viacount assay; type: toxicity, cell-based; settings: sk-br-3, 48 h, dose 0.5-2 µM, time 2 day; in short: as §1
[5] = tested on: MCF7; assay: Upregulation of TP53 gene in human MCF7 cells at 2 uM by qRT-PCR analysis; type: functional, cell-based
In short: (§2)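 Relative transcript levels measured by qRT-PCR in cells treated with 2 µM inhibitor, normalised to DMSO-treated control cells. Triplicate experiments unless stated otherwise; mean ± SD reported; unpaired two-tailed Student's t-test at p < 0.05.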

[6] = tested on: MDA-MB-436; assay: Upregulation of TP53 gene in human MDA-MB-436 cells at 2 uM by qRT-PCR analysis; type: functional, cell-based; in short: as §2
[7] = tested on: MDA-MB-231; assay: Effect on human MDA-MB-231 cells assessed as increase in TET1 mRNA level by qRT-PCR analysis
[8] = tested on: MDA-MB-231; assay: Induction of cell cycle arrest in human MDA-MB-231 cells assessed as accumulation of cells at S phase measured at 2 uM by BrdU/PI staining based flow cytometric analysis (reference value: 44.6%); type: functional
[9] = tested on: BT-474; assay: Upregulation of TP53 gene in human BT-474 cells at 2 uM by qRT-PCR analysis; type: functional, cell-based; in short: as §2
[10] = tested on: BT-474; assay: Cytotoxicity against human BT-474 cells assessed as increase in cell death at 10 uM for 2 days by Guava viacount assay; type: toxicity, cell-based; settings: bt-474, 48 h, time 2 day; in short: as §1
[11] = tested on: MDA-MB-231; assay: Upregulation of CDKN1A gene in human MDA-MB-231 cells at 2 uM by qRT-PCR analysis; type: functional, cell-based; in short: as §2
[12] = tested on: MDA-MB-436; assay: Effect on human MDA-MB-436 cells expressing shTET1 assessed as increase in H3K9me3 cascade by immunoblot analysis; type: functional, cell-based
[13] = tested on: MDA-MB-436; assay: Effect on human MDA-MB-436 cells assessed as apoptotic phenotype by measuring increase in p53 expression level at 2 uM in presence of adriamycin by immunoblot analysis; type: functional, cell-based
In short: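 Immunoblot of cell lysates after 0.05 µg/ml adriamycin alone, with 2 µM GSK343, or DMSO. α-Tubulin and total H3 used as loading controls.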

[14] = tested on: MCF7; assay: Effect on human MCF7 cells assessed as increase in TET2 transcription by qRT-PCR analysis; type: functional, cell-based
In short: (§3)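 qRT-PCR of TET1, TET2 and TET3 transcripts in breast cancer cells exposed to GSK343 (2 µM unless otherwise indicated), shown relative to DMSO-treated cells. Mean ± SD, triplicate unless stated.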

[15] = tested on: MDA-MB-436; assay: Antiproliferative activity in human MDA-MB-436 cells expressing vector assessed as increase in SA-beta-gal positive cells by SA-beta-gal staining analysis (reference value: 10.3+/-3.7%); type: functional
[16] = tested on: MDA-MB-436; assay: Effect on human MDA-MB-436 cells assessed as increase in global 5hmc level by dot analysis; type: functional, cell-based
In short: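 Global 5hmC measured by dot blot on genomic DNA from cells given GSK343 or carrying EZH2 knock-down, with DMSO or scrambled shRNA as controls. DNA denatured in 0.1 M NaOH at 99 °C for 5 min, then neutralized with ammonium sulfate pH 7.0. 5 µg spotted, UV-crosslinked, probed with anti-5hmC for 1 h at room temperature, ECL detection, dot intensity quantified. Mean ± SD.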

[17] = tested on: BT-474; assay: Upregulation of CDKN1A gene in human BT-474 cells at 2 uM by qRT-PCR analysis; type: functional, cell-based; in short: as §2
[18] = tested on: MDA-MB-436; assay: Induction of apoptosis in human MDA-MB-436 cells xenografted in Crl:NU-Foxn1-nu/nu mouse assessed as apoptotic cells in tumor administered at 5 mg/kg, ip in presence of adriamycin treated for 21 days by TUNEL staining analysis; type: functional, organism-based; settings: time 21.0 day
In short: (§4)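 TUNEL staining of xenograft tumor sections. Dosing started when tumors reached about 50 mm3: twice-weekly intraperitoneal GSK343 5 mg/kg, adriamycin 1 mg/kg, the combination, or DMSO solvent control, for 21 days.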

[19] = tested on: MCF7; assay: Antiproliferative activity in human MCF7 cells assessed as increase in SA-beta-gal positive cells at 2 uM for 5 days by SA-beta-gal staining analysis; type: toxicity, cell-based; settings: mcf7, 120 h, time 5 day
In short: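 GSK343 2 µM or DMSO for 5 days, then chromogenic SA-β-gal staining and counting of positive cells. Triplicate; mean ± SD.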

[20] = tested on: MDA-MB-231; assay: Induction of apoptosis in human MDA-MB-231 cells xenografted in Crl:NU-Foxn1-nu/nu mouse assessed as apoptotic cells in tumor administered at 5 mg/kg, ip in presence of adriamycin treated for 21 days by TUNEL staining analysis; type: functional, organism-based; settings: time 21.0 day; in short: as §4
[21] = tested on: MDA-MB-231; assay: Upregulation of TET1 in human MDA-MB-231 cells at 2 uM for 2 days by immunoblot analysis; type: functional, cell-based; settings: time 2.0 day
[22] = tested on: BT-474; assay: Effect on human BT-474 cells assessed as increase in TET1 transcription by qRT-PCR analysis; type: functional, cell-based; in short: as §3
[23] = tested on: MDA-MB-231; assay: Effect on […] in human MDA-MB-231 cells assessed as repression in TET1 promoter EZH2 by ChiP-qPCR analysis; type: functional, cell-based
In short: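 Cells treated with GSK343 or DMSO; chromatin immunoprecipitated with anti-EZH2 or anti-H3K27me3 antibody and quantified by qPCR with primers for the TET1 promoter; input as internal control, IgG as negative control.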

[24] = tested on: MDA-MB-436; assay: Downregulation of E2F1 in human MDA-MB-436 cells at 2 uM for 2 days by immunoblot analysis; type: functional, cell-based; settings: time 2.0 day
[25] = tested on: MCF7; assay: Effect on human MCF7 cells assessed as increase in TET1 level at 2 uM in presence of adriamycin by immunoblot analysis; type: functional, cell-based
In short: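 Immunoblot of MDA-MB-231 and MCF7 lysates after 0.005 µg/ml adriamycin with or without 2 µM GSK343, or DMSO. α-Tubulin and total H3 used as loading controls.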

[26] = tested on: MDA-MB-231; assay: Effect on human MDA-MB-231 cells assessed as increase in TET1 transcription by qRT-PCR analysis; type: functional, cell-based; in short: as §3
[27] = tested on: MDA-MB-436; assay: Antiproliferative activity against human MDA-MB-436 cells at 0.5 to 2 uM for 2 days by Guava viacount assay; type: functional, cell-based; settings: dose 0.5-2 µM, time 2.0 day; in short: as §1

In the case of CCCc1cc(C)[nH]c(=O)c1CNC(=O)c1cc(-c2ccnc(N3CCN(C)CC3)c2)cc2c1cnn2C(C)C, the Activity [1] is reported as “Active”, the Activity [2] is reported as “Active” and the Activity [3] is reported as 22.8%. For the same compound, the Activity [4] was “Non-Toxic”, the Activity [5] was “inactive” and the Activity [6] was “Active”. The Activity [7] was “Active”, the Activity [8] was 16.1% and the Activity [9] was “inactive”. The Activity [10] was “Non-Toxic”, the Activity [11] was “Active” and the Activity [12] was “inactive”. The Activity [13] was “Active”, the Activity [14] was “inactive” and the Activity [15] was 46.4%. For the same compound, the Activity [16] was “Active”, the Activity [17] was “inactive” and the Activity [18] was “Active”. The Activity [19] was “Non-Toxic”, the Activity [20] was “Active” and the Activity [21] was “Active”. The Activity [22] was “inactive”, the Activity [23] was “Active” and the Activity [24] was “Active”. For the same compound, the Activity [25] was “inactive”, the Activity [26] was “Active” and the Activity [27] was “Active”.
